Data on 23 molecules can be found in ChEMBL document CHEMBL1124334, “Hypolipidemic 2-[4-(1,1-dimethylethyl)phenyl]-4H-3,1-benzoxazin-4-ones. Structure-activity relationships of a novel series of high-density lipoprotein elevators” (1989).

Common to all, as to type: functional
Test [1] is filed under the species Rattus norvegicus. Put plainly: Change in plasma triglycerides in normocholesterolemic rats at 0.2 % composition of dose with diet given in a period of 3 days. In short, it runs like this:
(§1)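 Young male Wistar rats (120–150 g) fed basal powdered rodent diet ad libitum, with compound mixed into the diet at 0.2% w/w for 3 or 7 days. Plasma triglyceride and total cholesterol were then measured by standard enzymatic methods. Results are % change relative to controls.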

The test system of test [2] is Rattus norvegicus. Put plainly: Percent change in plasma total cholesterol in cholesterol-fed rats at 200 mg/kg dose given in a period of 3 days. In short, it runs like this:
(§2)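 Young male Wistar rats (120–150 g), groups of eight, fed ad libitum rodent diet with 0.5% w/w cholesterol and 0.25% cholic acid for 10 days. Compound suspended in 0.5% w/w tragacanth mucilage and given daily by stomach tube over the final 3 days; controls got vehicle. After overnight starvation, rats were killed 3 h post final dose and cardiac blood taken into heparin.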

Test [3] is filed under the species Rattus norvegicus. Put plainly: Change in plasma total cholesterol in normocholesterolemic rats at 0.2 % composition of dose with diet given in a period of 3 days. In short, it runs like this:
as §1

Test [4] concerns Rattus norvegicus. Put plainly: Percent change in plasma triglycerides in cholesterol-fed rats at 200 mg/kg dose given in a period of 3 days. In short, it runs like this:
as §2

Test [5] relates to Rattus norvegicus. Put plainly: Percent change in plasma HDL cholesterol in cholesterol-fed rats at 200 mg/kg dose given in a period of 3 days. In short, it runs like this:
as §2

Test [6] has as its system Rattus norvegicus. Put plainly: Ratio of plasma HDL cholesterol/total cholesterol at 200 g/kg for 3 days. As to conditions: in the assay text read “200 mg/kg” for “200 g/kg”. In short, it runs like this:
as §2

For test [7], the species on record is Rattus norvegicus. Put plainly: The compound was tested for % change in plasma triglycerides in normocholesterolemic rats at 0.2 % composition of dose with diet given in a period of 7 days. In short, it runs like this: as §1
Test [8] is filed under the species Rattus norvegicus. Put plainly: The compound was tested for % change in plasma total cholesterol in normocholesterolemic rats at 0.2 % composition of dose with diet given in a period of 7 days. In short, it runs like this:
as §1

`CC(C)(C)c1ccc(-c2nc3ccc(NS(=O)(=O)c4ccccc4)cc3c(=O)o2)cc1`: the Change is given as 27% in the test listed under Rattus norvegicus [1]; 7% in the test on Rattus norvegicus [2]; 5% in the test filed under Rattus norvegicus [3]; -7% in the test on Rattus norvegicus [4]; 30% in the test with Rattus norvegicus [5]. The “Change in HDL/total cholesterol ratio” value in the test with Rattus norvegicus [6] was found to be 35.

For the molecule `CCCCCCCCc1ccc2nc(-c3ccc(C(C)(C)C)cc3)oc(=O)c2c1`, the Change in the test filed under Rattus norvegicus [1] is -14%; in the test on Rattus norvegicus [2] it was -9%; in the test listed under Rattus norvegicus [3], -1%; in the test on Rattus norvegicus [4], -7%; in the test on Rattus norvegicus [5], 35%. The “Change in HDL/total cholesterol ratio” value in the test on Rattus norvegicus [6] is recorded as 29.

With `CC(C)(C)c1ccc(-c2nc3ccc(-c4ccccc4)cc3c(=O)o2)cc1`, the Change in the test listed under Rattus norvegicus [1] is listed as 1%; in the test with Rattus norvegicus [2] it was -8%; in the test filed under Rattus norvegicus [3], 0%; in the test with Rattus norvegicus [4], 0%; in the test on Rattus norvegicus [5], 60%. Also, in the test on Rattus norvegicus [6], the “Change in HDL/total cholesterol ratio” value was found to be 74.

For `COC(=O)c1cc(Br)ccc1NC(=O)c1ccc(C(C)(C)C)cc1`, the Change in the test filed under Rattus norvegicus [1] is -7%; in the test on Rattus norvegicus [2] it was -49%; in the test listed under Rattus norvegicus [3], -34%; with Rattus norvegicus [4] it was -22%; with Rattus norvegicus [5] it was -7%. The “Change in HDL/total cholesterol ratio” value in the test with Rattus norvegicus [6] worked out at 70.

`CC(C)(C)c1ccc(C(=O)O)cc1`: the Change is listed as -41% in the test filed under Rattus norvegicus [7]; -62% in the test with Rattus norvegicus [2]; -38% in the test listed under Rattus norvegicus [8]; -38% with Rattus norvegicus [4]; -50% with Rattus norvegicus [5]. The “Change in HDL/total cholesterol ratio” value in the test on Rattus norvegicus [6] worked out at 60.

Regarding `CC(C)(C)c1ccc(C(=O)Nc2ccc(Br)cc2C(N)=O)cc1`, the Change in the test filed under Rattus norvegicus [1] is 29%; in the test on Rattus norvegicus [2], -8%; in the test listed under Rattus norvegicus [3] it was 4%; in the test with Rattus norvegicus [4], -11%; in the test with Rattus norvegicus [5], -1%. The “Change in HDL/total cholesterol ratio” value in the test with Rattus norvegicus [6] was 4.

In the case of `COC(=O)c1cc(C)ccc1NC(=O)c1ccc(C(C)(C)C)cc1`, the Change in the test filed under Rattus norvegicus [1] was -8%; in the test on Rattus norvegicus [2], -20%; in the test listed under Rattus norvegicus [3], -4%; in the test with Rattus norvegicus [4] it was 68%; in the test on Rattus norvegicus [5], 25%. In the test on Rattus norvegicus [6], the “Change in HDL/total cholesterol ratio” value amounted to 46.

For `CC(C)(C)c1ccc(-c2nc3ccc(N)cc3c(=O)o2)cc1`, the Change was 1% in the test listed under Rattus norvegicus [1]; -25% in the test with Rattus norvegicus [2]; 4% in the test filed under Rattus norvegicus [3]; -11% in the test on Rattus norvegicus [4]; 4% in the test with Rattus norvegicus [5]. Also, the “Change in HDL/total cholesterol ratio” value in the test on Rattus norvegicus [6] is listed as 25.

Turning to `COc1ccc2nc(-c3ccc(C(C)(C)C)cc3)oc(=O)c2c1`, the Change was -52% in the test filed under Rattus norvegicus [1]; -28% with Rattus norvegicus [2]; -48% in the test listed under Rattus norvegicus [3]; -26% in the test with Rattus norvegicus [4]; 21% in the test with Rattus norvegicus [5]. In the test with Rattus norvegicus [6], the Ratio turned out to be 52.

For the molecule `CC(C)(C)c1ccc(-c2nc3ccccc3c(=O)o2)cc1`, the Change is -32% in the test listed under Rattus norvegicus [7]; -41% in the test on Rattus norvegicus [2]; -24% in the test filed under Rattus norvegicus [8]; -26% in the test on Rattus norvegicus [4]; 49% in the test with Rattus norvegicus [5]. The “Change in HDL/total cholesterol ratio” value in the test on Rattus norvegicus [6] was found to be 131.

Turning to `CCCCc1ccc2nc(-c3ccc(C(C)(C)C)cc3)oc(=O)c2c1`, the Change in the test listed under Rattus norvegicus [1] is -32%; with Rattus norvegicus [2], -4%; in the test listed under Rattus norvegicus [3], -3%; in the test with Rattus norvegicus [4], 22%; with Rattus norvegicus [5], 65%. The “Change in HDL/total cholesterol ratio” value with Rattus norvegicus [6] was 69.

Regarding `O=C(O)c1cccnc1` [NIACIN], the Change is reported as -3% in the test listed under Rattus norvegicus [7]; -29% in the test on Rattus norvegicus [2]; -4% in the test listed under Rattus norvegicus [8]; -39% in the test with Rattus norvegicus [4]; 20% in the test with Rattus norvegicus [5]. Moreover, in the test on Rattus norvegicus [6], the Ratio stood at 63.

With `Cc1ccc2nc(Cc3ccc(C(C)(C)C)cc3)oc(=O)c2c1`, the Change in the test with Rattus norvegicus [2] is reported as 1%; in the test on Rattus norvegicus [4] it was 27%; with Rattus norvegicus [5], -19%. In the test with Rattus norvegicus [6], the “Change in HDL/total cholesterol ratio” value is listed as -27.

As to `COC(=O)c1ccc2nc(-c3ccc(C(C)(C)C)cc3)oc(=O)c2c1`, the Change in the test filed under Rattus norvegicus [1] is -13%; with Rattus norvegicus [2] it was 29%; in the test filed under Rattus norvegicus [3] it was -2%; in the test on Rattus norvegicus [4] it was 0%; in the test on Rattus norvegicus [5], 18%. The “Change in HDL/total cholesterol ratio” value in the test on Rattus norvegicus [6] is recorded as -4.

For the molecule `Cc1ccc2nc(-c3ccc(C(C)(C)C)cc3)n(C)c(=O)c2c1`, the Change in the test listed under Rattus norvegicus [1] is given as -3%; in the test on Rattus norvegicus [2] it was 2%; in the test listed under Rattus norvegicus [3], 2%; with Rattus norvegicus [4], 8%; in the test with Rattus norvegicus [5] it was 6%. In the test on Rattus norvegicus [6], the “Change in HDL/total cholesterol ratio” value was -5.

Take `CN(C(=O)c1ccc(C(C)(C)C)cc1)c1ccc(Br)cc1C(=O)O`: the Change in the test filed under Rattus norvegicus [1] is on record as 10%; in the test on Rattus norvegicus [2], -22%; in the test filed under Rattus norvegicus [3] it was -10%; in the test with Rattus norvegicus [4] it was -13%; with Rattus norvegicus [5], 33%. In addition, the “Change in HDL/total cholesterol ratio” value in the test with Rattus norvegicus [6] is recorded as 59.

Regarding `CC(C)(C)c1ccc(C(=O)Nc2ccc(Br)cc2C(=O)O)cc1`, the Change in the test listed under Rattus norvegicus [1] was -20%; in the test on Rattus norvegicus [2], -29%; in the test filed under Rattus norvegicus [3], -56%; with Rattus norvegicus [4], -26%; in the test with Rattus norvegicus [5], 24%. Further, in the test on Rattus norvegicus [6], the “Change in HDL/total cholesterol ratio” value is given as 70.

On to `CC(C)(C)c1ccc(-c2nc3ccc(NS(C)(=O)=O)cc3c(=O)o2)cc1`, for which the Change was -8% in the test filed under Rattus norvegicus [1]; -16% in the test with Rattus norvegicus [2]; -3% in the test filed under Rattus norvegicus [3]; 6% in the test on Rattus norvegicus [4]; 22% with Rattus norvegicus [5]. Besides, the “Change in HDL/total cholesterol ratio” value in the test with Rattus norvegicus [6] was found to be 27.

As for `CNc1nc(-c2ccc(C(C)(C)C)cc2)nc2ccc(C)cc12`, the Change in the test with Rattus norvegicus [2] stood at 27%; in the test on Rattus norvegicus [4], 79%; in the test with Rattus norvegicus [5], 10%. Besides, in the test on Rattus norvegicus [6], the “Change in HDL/total cholesterol ratio” value was -12.

On to `CC(C)(C)c1ccc(-c2nc3ccc(C(C)(C)C)cc3c(=O)o2)cc1`, for which the Change in the test filed under Rattus norvegicus [1] is -17%; in the test on Rattus norvegicus [2] it was 63%; in the test filed under Rattus norvegicus [3], -15%; with Rattus norvegicus [4] it was 52%; with Rattus norvegicus [5] it was 30%. For the same molecule, the “Change in HDL/total cholesterol ratio” value with Rattus norvegicus [6] was -17.

On to `Cc1ccc2nc(-c3ccc(C(C)(C)C)cc3)nc(O)c2c1`, for which the Change in the test filed under Rattus norvegicus [1] is 28%; with Rattus norvegicus [2], -17%; in the test filed under Rattus norvegicus [3] it was 1%; in the test with Rattus norvegicus [4] it was -18%; in the test on Rattus norvegicus [5] it was 24%. In addition, in the test on Rattus norvegicus [6], the “Change in HDL/total cholesterol ratio” value is 25.

Regarding `CC(C)(C)c1ccc(-c2nc3ccc(C(F)(F)F)cc3c(=O)o2)cc1`, the Change was -45% in the test listed under Rattus norvegicus [1]; -18% with Rattus norvegicus [2]; -40% in the test filed under Rattus norvegicus [3]; -6% in the test on Rattus norvegicus [4]; -8% in the test with Rattus norvegicus [5]. Also, the “Change in HDL/total cholesterol ratio” value in the test with Rattus norvegicus [6] was found to be 11.

In the case of `CN(C)c1ccc2nc(-c3ccc(C(C)(C)C)cc3)oc(=O)c2c1`, the Change in the test filed under Rattus norvegicus [1] was -12%; in the test on Rattus norvegicus [2], -4%; in the test listed under Rattus norvegicus [3], 10%; in the test with Rattus norvegicus [4], 16%; with Rattus norvegicus [5], 26%. Further, the “Change in HDL/total cholesterol ratio” value with Rattus norvegicus [6] is listed as 22.
